Tests used:
[1] = test system: Human immunodeficiency virus 1; experiment: Antiviral activity against HIV1 LAI with RT K103N mutation in MT4 cells by EGFP based replication assay; type: functional, organism-based; settings: Human immunodeficiency virus 1, LAI
Procedure, shortened: (§1)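 MT4-LTR-EGFP indicator cells (EGFP under HIV-1 LTR, induced via Tat) mixed with HIV-1 LAI or LAI-derived RT mutant and serial 4-fold compound dilutions; incubated 37 °C for 3 days. EGFP expression read by argon laser-scanning microscopy. EC50 = concentration inhibiting 50% of virus-induced EGFP signal, by linear interpolation of signal versus log concentration.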

[2] = test system: Human immunodeficiency virus 1; experiment: Antiviral activity against HIV1 LAI with RT L100I and K103N mutation in MT4 cells by EGFP based replication assay; type: functional, organism-based; settings: Human immunodeficiency virus 1, LAI; procedure, shortened: as §1
[3] = test system: Human immunodeficiency virus 1; experiment: Antiviral activity against HIV1 LAI with RT L100I mutation in MT4 cells by EGFP based replication assay; type: functional, organism-based; settings: Human immunodeficiency virus 1, LAI
Procedure, shortened: (§2)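 MT4-LTR-EGFP indicator cells (EGFP under HIV-1 LTR, induced via Tat) mixed with HIV-1 LAI or LAI-derived RT mutant and serial 4-fold compound dilutions; incubated 37 °C for 3 days. EGFP expression read by argon laser-scanning microscopy.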

[4] = test system: Human immunodeficiency virus 1; experiment: Antiviral activity against HIV1 LAI with RT F227C mutation in MT4 cells by EGFP based replication assay; type: functional, organism-based; settings: Human immunodeficiency virus 1, LAI; procedure, shortened: as §1
[5] = test system: Human immunodeficiency virus 1; experiment: Antiviral activity against HIV1 LAI with RT K103N and Y181C mutation in MT4 cells by EGFP based replication assay; type: functional, organism-based; settings: Human immunodeficiency virus 1, LAI; procedure, shortened: as §1
[6] = Selectivity index, ratio of CC50 for human MT4 cells to EC50 for HIV1 LAI; type: functional
[7] = test system: Human immunodeficiency virus 1; experiment: Antiviral activity against HIV1 LAI with RT Y188L mutation in MT4 cells by EGFP based replication assay; type: functional, organism-based; settings: Human immunodeficiency virus 1, LAI; procedure, shortened: as §1
[8] = test system: Human immunodeficiency virus 1; experiment: Antiviral activity against HIV1 LAI with RT F227C and V106A mutation in MT4 cells by EGFP based replication assay; type: functional, organism-based; settings: Human immunodeficiency virus 1, LAI; procedure, shortened: as §1
[9] = Cytotoxicity against human MT4 cells after 3 days by EGFP based replication assay; type: cell-based
Procedure, shortened: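 Uninfected MT4-CMV-EGFP cells, which express EGFP constitutively, were exposed to serial 4-fold compound dilutions at 37 °C for 3 days. EGFP was read by argon laser-scanning microscopy. CC50 was obtained by linear interpolation of EGFP signal against log concentration.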

[10] = test system: Human immunodeficiency virus 1; experiment: Antiviral activity against HIV1 LAI with RT Y181C mutation in MT4 cells by EGFP based replication assay; type: functional, organism-based; settings: Human immunodeficiency virus 1, LAI; procedure, shortened: as §1
[11] = test system: Human immunodeficiency virus 1; experiment: Antiviral activity against wild type HIV1 LAI infected in MT4 cells by EGFP based replication assay; type: functional, organism-based; settings: Human immunodeficiency virus 1, LAI; procedure, shortened: as §2
[12] = AUC in Wistar rat at 10 mg/kg, po; type: ADME, organism-based; design: dose 10 mg/kg, route oral; settings: plasma
[13] = Cmax in Wistar rat at 10 mg/kg, po; type: ADME, organism-based; design: dose 10 mg/kg, route oral; settings: in vivo
[14] = Metabolic stability in human liver microsomes after 15 mins; type: ADME, Microsome; settings: read-out: Stability
Procedure, shortened: (§3)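 Liver microsomes were the 100,000×g pellet of S9 from tissue homogenized in 0.1 M phosphate, pH 7.4. Incubations contained 1 mg/mL protein in 0.1 M phosphate pH 7.4 with an NADPH-generating system, plus a heat-inactivated control. After 5 min preincubation at 37 °C, NADP started the reaction, which ran 15 min and was stopped with DMSO or acetonitrile. Duplicates, LC-MS; fraction remaining relative to T=0.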

[15] = Half life in Wistar rat at 10 mg/kg, po after 6 hrs; type: ADME, organism-based; design: dose 10 mg/kg, route oral; settings: in vivo
[16] = Half life in Beagle dog at 10 mg/kg, po after 23 hrs; type: ADME, organism-based, Canis lupus familiaris; design: dose 10 mg/kg, route oral; settings: in vivo
[17] = Cmax in Beagle dog at 10 mg/kg, po; type: ADME, organism-based, Canis lupus familiaris; design: dose 10 mg/kg, route oral; settings: in vivo
[18] = Metabolic stability in rat liver microsomes after 15 mins; type: ADME, Microsome; settings: read-out: Stability; procedure, shortened: as §3
[19] = Metabolic stability in dog liver microsomes after 15 mins; type: ADME, Canis lupus familiaris, Microsome; settings: read-out: Stability; procedure, shortened: as §3
[20] = AUC in Beagle dog at 10 mg/kg, po; type: ADME, organism-based, Canis lupus familiaris; design: dose 10 mg/kg, route oral; settings: plasma

| Structure (SMILES) | EC50 [1] [nM] | EC50 [2] [nM] | EC50 [3] [nM] | EC50 [4] [nM] | EC50 [5] [nM] | Ratio CC50/EC50 [6] | EC50 [7] [nM] | EC50 [8] [nM] | CC50 at 72 h [9] [nM] | EC50 [10] [nM] | EC50 [11] [nM] | AUC [12] [ng·h/mL] | Cmax [13] [ng/mL] | remaining at 0.25 h [14] [%] | half-life [15] [h] | half-life [16] [h] | Cmax [17] [ng/mL] | remaining at 0.25 h [18] [%] | remaining at 0.25 h [19] [%] | AUC [20] [ng·h/mL] |
| --- | --- | --- | --- | --- | --- | --- | --- | --- | --- | --- | --- | --- | --- | --- | --- | --- | --- | --- | --- | --- |
| Cc1cc(/C=C/C#N)cc(C)c1Oc1ccnc(Nc2ccc(C#N)cc2)n1 | 0.2 | 3.7 | 0.6 | 0.7 | 4.3 | 28302 | 1.6 | 0.6 | > 25000 | 3.2 | 0.9 |  |  |  |  |  |  |  |  |  |
| Cc1cc(/C=C\C#N)cc(C)c1Sc1ccnc(Nc2ccc(C#N)cc2)n1 | 0.7 | 79.2 | 2.6 | 1.4 | 18.6 | >6821 | 2.8 | 1.1 | > 25000 | 5.8 | 3.7 |  |  |  |  |  |  |  |  |  |
| Cc1cc(/C=C/C#N)ccc1Nc1ccnc(Nc2ccc(C#N)cc2)n1 | 0.6 | 479 | 9.2 | 1.2 | 89.6 | >29372 | 43.6 | 1.2 | > 25000 | 13.4 | 0.9 |  |  |  |  |  |  |  |  |  |
| Cc1cc(/C=C/C#N)ccc1N(C)c1ccnc(Nc2ccc(C#N)cc2)n1 | 0.7 | 104 | 2.5 | 1 | 160 | 11351 | 16.8 | 1.5 | 11600 | 12 | 1 |  |  |  |  |  |  |  |  |  |
| CCc1cc(/C=C/C#N)cc(C)c1Nc1ccnc(Nc2ccc(C#N)cc2)n1 | 0.5 | 8.2 | 0.9 | 1.1 | 5.3 | 841 | 2.6 | 0.9 | 2550 | 4 | 3 |  |  |  |  |  |  |  |  |  |
| Cc1cc(/C=C/C#N)cc(C(C)C)c1Nc1ccnc(Nc2ccc(C#N)cc2)n1 | 1.3 | 38.3 | 3.1 | 3.9 | 10.6 | 2947 | 3.8 | 3.2 | 11800 | 11.1 | 4 |  |  |  |  |  |  |  |  |  |
| COc1cc(/C=C/C#N)cc(C)c1Nc1ccnc(Nc2ccc(C#N)cc2)n1 | < 0.1 | 21.1 | 0.5 | 0.3 | 4.3 | 846 | 0.9 | 0.3 | 633 | 1.9 | 0.7 |  |  |  |  |  |  |  |  |  |
| Cc1cc(/C=C/C#N)cc(Cl)c1Nc1ccnc(Nc2ccc(C#N)cc2)n1 | 0.1 | 6.6 | 0.4 | 0.5 | 4.1 | 3316 | 2.3 | 0.5 | 2610 | 2.3 | 0.8 | 910 | 182 | 39 | 3.54 | 14.5 | 1040 | 72 | 60 | 17600 |
| COc1cc(/C=C/C#N)cc(Cl)c1Nc1ccnc(Nc2ccc(C#N)cc2)n1 | 0.3 | 15.8 | 0.2 | 0.8 | 2 | 3981 | 2.5 | 0.3 | 398 | 1 | 0.1 | 410 | 199 | 26 | 3.83 | 14.5 | 2180 | 53 | 58 | 44500 |
| N#C/C=C/c1ccc(Nc2ccnc(Nc3ccc(C#N)cc3)n2)cc1 | 57.7 | 6440 | 585 | 98.4 | 3950 | >737 | 303 | 76.1 | > 25000 | 1520 | 33.9 |  |  |  |  |  |  |  |  |  |
| O=C1Nc2ccc(Cl)cc2C(C#CC2CC2)(C(F)(F)F)O1 (single isomer, unassigned) [EFAVIRENZ] | 46.4 | 1460 | 31 | 46.9 | 55 |  | 55 | 4.1 | 32300 | 3.9 |  |  |  |  |  |  |  |  |  |  |
| CC(C)Nc1cccnc1N1CCN(C(=O)c2cc3cc(NS(C)(=O)=O)ccc3[nH]2)CC1 [DELAVIRDINE] | 10200 | 20600 | 9530 | 4560 | 38400 | >550 | 1020 | 721 | 67200 | 9040 | 122 |  |  |  |  |  |  |  |  |  |
| Cc1ccnc2c1NC(=O)c1cccnc1N2C1CC1 [NEVIRAPINE] | 1980 | 3530 |  | 827 | 14500 |  | 5910 | 2700 | 31600 | 7080 | 33.3 |  |  |  |  |  |  |  |  |  |
| Cc1cc(/C=C/C#N)cc(C)c1Nc1ccnc(Nc2ccc(C#N)cc2)n1 [RILPIVIRINE] | […] | 7.5 | 0.5 | 0.5 | 3.2 |  | 1.2 | 0.5 | 2000 | […] |  | 9650 | 1940 | 26 | […] | 23 | 1050 | 73 | 65 | […] |

Source: ChEMBL document CHEMBL1146363, “Synthesis of novel diarylpyrimidine analogues of TMC278 and their antiviral activity against HIV-1 wild-type and mutant strains” (Eur J Med Chem, 2007)
